From ChEMBL document CHEMBL4680238, “Novel octapeptide-DTX prodrugs targeting MMP-7 as effective agents for the treatment of colorectal cancer with lower systemic toxicity” (Eur J Med Chem, 2020)
Residues, ends and D or L forms follow the SMILES beside them. *: point of attachment. X2 = CC(=O)O[C@@]12CO[C@@H]1C[C@H](O)[C@@]1(C)C(=O)[C@H](O)C3=C(C)[C@@H](OC(=O)[C@H](OC(=O)OCc4ccc(N*)cc4)[C@@H](NC(=O)OC(C)(C)C(F)(F)F)c4ccccc4)C[C@@](O)([C@@H](OC(=O)c4cccc(F)c4)[C@H]21)C3(C)C

Tests used:
SW-620 = assay: Cytotoxicity against human SW-620 cells assessed as reduction in cell viability after 72 hrs by MTT assay; format: functional, cell-based; settings: SW-620, 72 h
Method in brief: (§1)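 Cells seeded at 5000/well and precultured 1 day. HCT116 grown in McCoy's 5A + 10% FBS; SW620 and HEK293 in DMEM + 10% FBS; CCD18Co in DMEM + 15% FBS. Compounds from 0.1 M DMSO stocks were tested at 10^-10 to 10^-4 mol/L in sixplicate: HCT116 and HEK293 for 48 h, SW620 and CCD18Co for 72 h, at 37 °C, 5% CO2. MTT (5 mg/mL) added for 4 h, then A570 read; IC50 estimated.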

HCT-116 [1] = assay: Cytotoxicity against human HCT-116 cells assessed as reduction in cell viability after 48 hrs by MTT assay; format: functional, cell-based; settings: HCT-116, 48 h; method in brief: as §1
CCD-18Co = assay: Cytotoxicity against human CCD-18Co cells assessed as reduction in cell viability after 72 hrs by MTT assay; format: cell-based; method in brief: as §1
HEK293 = assay: Cytotoxicity against HEK293 cells assessed as reduction in cell viability after 48 hrs by MTT assay; format: cell-based; settings: Homo sapiens, HEK293, 48 h; method in brief: as §1
[2] = Half life of compound in PBS buffer at pH 7.4 at 50 ug/ml up to 72 hrs by RP-HPLC analysis; format: physicochemical; settings: dose 50 µg/ml
[3] = Half life in Sprague-Dawley rat plasma t 50 ug/ml up to 72 hrs by RP-HPLC analysis; format: ADME, cell-free; settings: dose 50 µg/ml
HCT-116 [4] = assay: Antitumour activity against human HCT-116 cells xenografted in ip dosed BALB/c nude mouse assessed as tumour growth inhibition administered once for every 7 days for 14 days; format: functional, organism-based; settings: time 14.0 day
Method in brief: (§2)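 Male BALB/c nude mice received s.c. HCT116 cells (2 × 10^6 in 0.2 mL PBS). Once tumours reached 100-200 mm3, mice were randomized into groups of six. Dosing was ip, 0.1 mL/10 g, once every 7 days, in DMSO 0.5%/castor oil 5%/ethanol 5%/saline 89.5%; vehicle controls got solvent. Caliper volume V = L×W²×0.52 read every 2-3 days. Tumours excised and weighed on day 14.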

HCT-116 [5] = assay: Antitumour activity against human HCT-116 cells xenografted in BALB/c nude mouse assessed as tumour growth inhibition at 11.1 mg/kg, ip administered once for every 7 days for 14 days relative to control; format: functional; settings: HCT-116, ip, 336 h, time 14 day, read-out: TGI; method in brief: as §2
HCT-116 [6] = assay: Antitumour activity against human HCT-116 cells xenografted in BALB/c nude mouse assessed as tumour growth inhibition at 22.2 mg/kg, ip administered once for every 7 days for 14 days relative to control; format: functional; settings: HCT-116, ip, 336 h, time 14 day, read-out: TGI; method in brief: as §2
HCT-116 [7] = assay: Antitumour activity against human HCT-116 cells xenografted in BALB/c nude mouse assessed as tumour growth inhibition at 5.55 mg/kg, ip administered once for every 7 days for 14 days relative to control; format: functional; settings: HCT-116, ip, 336 h, time 14 day, read-out: TGI; method in brief: as §2
[8] = Toxicity in BALB/c nude mouse xenografted with human HCT-116 cells assessed as reduction in body weight at 22.2 mg/kg, ip administered once for every 7 days for 14 days relative to control; format: organism-based; set-up: scale not given: the % may be the effect or the level left; settings: in vivo, 336 h, time 14 day
Method in brief: (§3)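 HCT116 s.c. xenografts in male BALB/c nude mice, n = 6 per group. Dosing was ip once every 7 days for 2 weeks in DMSO/castor oil/ethanol/saline; vehicle controls got solvent. Body weight recorded every other day or every three days. Weight loss taken at day 14. Mean ± SD.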

[9] = Toxicity in BALB/c nude mouse xenografted with human HCT-116 cells assessed as reduction in body weight at 11.1 mg/kg, ip administered once for every 7 days for 14 days relative to control; format: organism-based; set-up: scale not given: the % may be the effect or the level left; settings: in vivo, 336 h, time 14 day; method in brief: as §3
[10] = Toxicity in BALB/c nude mouse xenografted with human HCT-116 cells assessed as reduction in body weight at 5.5 mg/kg, ip administered once for every 7 days for 14 days relative to control; format: organism-based; set-up: scale not given: the % may be the effect or the level left; settings: in vivo, 336 h, time 14 day
Method in brief: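 HCT116 cells (2 × 10^6 in 0.2 mL PBS) inoculated subcutaneously into male BALB/c nude mice; at mean tumor volume 100-200 mm3, randomized, six mice per group. Dosed intraperitoneally once every 7 days in DMSO (0.5%)/castor oil (5%)/ethanol (5%)/saline (89.5%), 0.1 mL per 10 g; vehicle controls received solvent. Body weight monitored every other day or three days; mice weighed on day 14.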

[11] = Toxicity in BALB/c nude mouse xenografted with human HCT-116 cells assessed as concentrated nucleus in liver at 11.17 mg/kg, ip administered once for every 7 days for 14 days by H and E staining based assay; format: organism-based; settings: in vivo, 336 h, time 14 day
Method in brief: (§4)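 At the end of the 14-day ip xenograft study (HCT116, BALB/c nude), heart and liver were collected from vehicle and molar-equivalent dose groups. Tissues fixed in 10% formalin in PBS and stained with H&E. Liver examined at 400×, heart at 100×.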

[12] = Toxicity in BALB/c nude mouse xenografted with human HCT-116 cells assessed as necrosis in liver at 11.17 mg/kg, ip administered once for every 7 days for 14 days by H and E staining based assay; format: organism-based; settings: in vivo, 336 h, time 14 day; method in brief: as §4
[13] = Toxicity in BALB/c nude mouse xenografted with human HCT-116 cells assessed as disordered myocardial fiber in heart at 11.17 mg/kg, ip administered once for every 7 days for 14 days by H and E staining based assay; format: organism-based; settings: in vivo, 336 h, time 14 day; method in brief: as §4
[14] = Toxicity in BALB/c nude mouse xenografted with human HCT-116 cells assessed as inflammatory cell invasion in heart at 11.17 mg/kg, ip administered once for every 7 days for 14 days by H and E staining based assay; format: organism-based; settings: in vivo, 336 h, time 14 day; method in brief: as §4

## CC[C@H](C)[C@H](NC(=O)CNC(=O)[C@H](CCC(N)=O)NC(=O)[C@@H]1CCCN1C(=O)CNC(C)=O)C(=O)N[C@@H](C)C(=O)N[C@@H](CCSC)C(=O)N[C@@H](CCC(N)=O)C(=O)N[C@@H](CC(C)C)C(=O)Nc1ccc(COC(=O)O[C@@H](C(=O)O[C@H]2C[C@@]3(O)[C@@H](OC(=O)c4cccc(F)c4)[C@@H]4[C@]5(OC(C)=O)CO[C@@H]5C[C@H](O)[C@@]4(C)C(=O)[C@H](O)C(=C2C)C3(C)C)[C@@H](NC(=O)OC(C)(C)C(F)(F)F)c2ccccc2)cc1 (Ac-GPQGIAMQL-X2)
SW-620
  IC50: 6.59 µM
HCT-116 [1]
  IC50: 0.0028 µM
CCD-18Co
  IC50: > 200 µM
HEK293
  IC50: 86.8 µM
[2]
  half-life at 50 ug/ml: > 72 h
[3]
  half-life at 50 ug/ml: 43.8 h
HCT-116 [4]
  TGI: Dose-dependent effect
HCT-116 [5]
  inhibition in vivo at 11.1 mg/kg: 35.2%
HCT-116 [6]
  inhibition in vivo at 22.2 mg/kg: 46.3%
HCT-116 [7]
  inhibition in vivo at 5.55 mg/kg: 30.5%
[8]
  Activity: 8.7%
[9]
  Activity: 8.5%
[10]
  Activity: 4.6%
[11]
  Activity: Non-Toxic
[12]
  Activity: Non-Toxic
[13]
  Activity: Non-Toxic
[14]
  Activity: Non-Toxic
